Bioassay records (PubChem)
Shown are actives, neighbours in structure and some others; about 2.6% of the full set was active somewhere.
XiGFP reactiv: activators of X-chromosome reactivation in mouse fibroblasts; XiGFP mouse fibroblasts, % GFP-positive cells imaging, 3 d; cells co-treated with 5-aza-dC sensitizer; scaled so ellipticine positive control = 100%; activation, % at 7.58 µM; actives 0.055% (n = 360,000); AID 743238;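 active = mean normalized replicate activation at least 10% and every replicate at or above 10%; inconclusive = only one of the two criteria met; inactive = mean below 10% and not all replicates reach 10%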
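System: 68-5-11 XiGFP fibroblast line; Timing: 3 days compound exposure; Compound dosing: one concentration, pinned; Benchmarks: positive control ellipticine, 6 µM final; Buffer or medium: DMEM containing 5-aza-dC.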
esBAF inh: inhibitors of esBAF chromatin remodeling in mouse ES cells | Bmi1-luciferase knock-in reporter, 24 h; 100% = twice the neutral-well signal | reporter increase, % at 12.5 µM | actives 2% (n = 350,000) | AID 602393; in the data active = activation above about 40%; inconclusive = no clear call, values can overlap the other calls;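 note: a rise in the Bmi1 reporter signal indicates esBAF inhibition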
Wnt bcat act: activates Wnt/beta-catenin signaling in a reporter cell assay; actives 1.2% (n = 300,000); activator, plate reader; AID 743398; activation, % at 9.35 µM; in the data active = activation above about 30%, passing the limit was not always enough; inconclusive = no clear call, values can overlap the other calls
MITF act: activators of MITF-driven TRPM1 promoter activity in SK-MEL-5 cells; SK-MEL-5 TRPM1-promoter luciferase, 24 h; % of positive control, neutral wells = 0; activation, % at 12.5 µM; actives 0.75% (n = 300,000); AID 588334;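 active = mean activation of at least 80% with every replicate also reaching 80%; inconclusive = mean reaches 80% but some replicate falls short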
Vif inh: blocks HIV Vif function; HEK293T cells, Vif self-association by quenched fluorescence, imaging, 24 h; inhibition, % at 7.49 µM; actives 0.35% (n = 340,000); in the data active = inhibition above about 50%, passing the limit was not always enough; inconclusive = no clear call, values can overlap the other calls; inactive = below about 31%
Each line names hits and unclear results; the compound was inactive in the other large screens; ! = not active in a repeat.

C[C@@H]1CN([C@@H](C)CO)C(=O)Cc2cc(NS(=O)(=O)c3ccccc3)ccc2O[C@@H]1CN(C)C	none (no result: Wnt bcat act, MITF act, Vif inh)
CCn1cnc2cc(NCc3nc4ccccc4n3C)ccc21	none (no result: XiGFP reactiv)
Cc1ccc(NC(=O)C(C)N2C(=O)c3ccccc3S2(=O)=O)cc1Cl (configuration not stated)	none (no result: esBAF inh)
O=[N+]([O-])c1ccccc1COc1ccc(Cl)c2cccnc12	Wnt bcat act 40.7
C/C(NC(=O)c1ccccc1F)=C1\C(=O)C[C@@H]2[C@H]1C2(C)C	esBAF inh inconclusive (no result: XiGFP reactiv, MITF act)
O=C(NCCc1ccccc1)c1ccc(-n2cnnn2)cc1	esBAF inh 48 (no result: XiGFP reactiv, Vif inh)
C[C@H]1CN(C)C(=O)c2cc(N(C)C)ccc2O[C@H]1CN(C)S(C)(=O)=O	none (no result: esBAF inh, Wnt bcat act, MITF act, Vif inh)
CC(C)c1ccc(NC(=O)C(c2ccccc2)N2CC(=O)Nc3ccccc32)cc1 (configuration not stated)	esBAF inh 66 (no result: MITF act)
CN(C)/C=C/C(=O)/C=C/c1ccc(Cl)cc1	Wnt bcat act 71.2 (no result: esBAF inh)
COc1cc2c(cc1OC(C)=O)C(=O)CCCC2	none (no result: esBAF inh, MITF act)
Cc1ccc(C(=O)Nc2nn(C)c3cccc(F)c23)cc1	Vif inh 50.1 (no result: MITF act)
O=C(NC1CCCCC1)N[C@H]1CC[C@H](CC(=O)N2CCOCC2)O[C@H]1CO	none (no result: Wnt bcat act, MITF act, Vif inh)
CCN=c1scc(-c2ccc(F)cc2)n1/N=C/c1ccccn1	MITF act 91 (no result: esBAF inh)
O=C(Nc1cc2c(oc1=O)CCCC2=O)c1ccccc1	none (no result: XiGFP reactiv, MITF act)
O=C(NCc1ccco1)c1cc2c(s1)CCCCC2	esBAF inh 56.8 (no result: XiGFP reactiv)
Cc1ccc(Nc2c(-c3ccc(C)o3)nc3cnccn23)cc1	none
COc1ccccc1/C=C/C(=O)NCCC1=CCCCC1	Wnt bcat act 52.7 (no result: esBAF inh)
COc1cc(NC(=O)c2ccc(N)nc2)cc(C(=O)Nc2cccc(C(F)(F)F)c2)c1	esBAF inh 45!
COc1cccc(-n2cc3c(=O)n(C)c(=O)n(C)c3c2)c1	esBAF inh 48 (no result: XiGFP reactiv, Wnt bcat act)
C[C@@H]1CN([C@H](C)CO)C(=O)c2cc(NC(=O)Cc3cn(C)c4ccccc34)ccc2O[C@@H]1CN(C)Cc1ccc(Oc2ccccc2)cc1	none (no result: Wnt bcat act, MITF act, Vif inh)
c1ccc2nc(SCc3cn4ccccc4n3)cnc2c1	Wnt bcat act 38 (no result: esBAF inh)
COc1cccc(C(=O)Nc2ccc3c(c2)OC[C@@H](C)N(CCc2ccccc2)C[C@@H](C)[C@H](OC)CN(C)C3=O)c1	esBAF inh 64 (no result: Wnt bcat act, MITF act, Vif inh)
COc1ccc(OC)c(C2CC(c3ccccc3)=NN2C(=S)Nc2ccccc2)c1 (configuration not stated)	none (no result: esBAF inh)
CC(C)NC(=O)N[C@H]1CC[C@H](CCn2cc(-c3ccc(F)cc3)nn2)O[C@H]1CO	none (no result: Wnt bcat act, MITF act, Vif inh)
CCN1CCN(c2ccc(NC(=O)c3ccc([N+](=O)[O-])o3)cc2Cl)CC1	none (no result: esBAF inh)
Cc1ccc(NC(=O)c2cnn(-c3ccccc3)c2C)cc1	none (no result: MITF act)
C[C@H]1CN([C@@H](C)CO)C(=O)Cc2cc(NS(=O)(=O)c3ccc(Cl)cc3)ccc2O[C@@H]1CN(C)C	none (no result: Wnt bcat act, MITF act, Vif inh)
CC(=O)N1CCN(S(=O)(=O)c2cccc(C(=O)N(Cc3ccccc3)c3ccc(C)cc3)c2)CC1	none
CSc1ccccc1OCc1cc(C(=O)N2CCSCC2)no1	esBAF inh 69, MITF act 133
CN1CCN(C(=O)C[C@@H]2CC[C@@H]3[C@@H](COc4ccc(NC(=O)C5CCC5)cc4C(=O)N3C)O2)CC1	none (no result: esBAF inh, Wnt bcat act, MITF act, Vif inh)
CC(C)COc1ccc(C(=O)Nc2ncn[nH]2)cc1	esBAF inh 44.8
N#C[C@@H]1[C@H](c2ccc(C#Cc3cccc(F)c3)cc2)[C@H](CO)N1C(=O)C1CCOCC1	none (no result: esBAF inh, Wnt bcat act, MITF act, Vif inh)
CC(C)NC(=O)Nc1ccc2c(c1)C(=O)N([C@@H](C)CO)C[C@@H](C)[C@H](CN(C)S(C)(=O)=O)O2	none (no result: Wnt bcat act, MITF act, Vif inh)
C[C@H](CO)N1C[C@H](C)[C@H](CN(C)C(=O)Nc2ccc(F)cc2)Oc2c(NC(=O)C3CCCCC3)cccc2C1=O	none (no result: Wnt bcat act, MITF act, Vif inh)
O=C(c1cc2ccccc2oc1=O)N1CCOCC1	esBAF inh 49.5, Wnt bcat act 35.3
O=C(NCCc1ccccc1)c1ccc2nc(-c3ccco3)c(-c3ccco3)nc2c1	none (no result: XiGFP reactiv, Wnt bcat act, MITF act)
N/C(=N\OC(=O)Cc1ccccc1)c1cccc(Br)c1	none (no result: esBAF inh)
COc1ccc2nc(SCC(=O)C(C)(C)C)[nH]c2c1	Wnt bcat act 41.1 (no result: esBAF inh)
Cc1ccc(OCC(=O)Nc2ccc(Cl)cc2)c([N+](=O)[O-])n1	esBAF inh 63, Wnt bcat act 41, MITF act 110 (no result: Vif inh)
CCC(=O)Nc1ccc2c(c1)C(=O)N(C)[C@H]1CC[C@H](CC(=O)N3CCc4ccccc4C3)O[C@H]1CO2	none (no result: Wnt bcat act, MITF act, Vif inh)
N#C/C(=C\c1cccs1)C(=O)NCc1ccccc1	none (no result: esBAF inh)
O=C(Nc1ncc(Cc2ccccc2)s1)c1cccs1	none (no result: XiGFP reactiv, Wnt bcat act)
O=C(O)c1ccccc1-c1ccc(/C=C2\SC(=O)N(c3ccccc3)C2=O)o1	esBAF inh 56 (no result: MITF act)
CN(C)/C=C/C(=O)c1ccc(Cl)cc1	none (no result: XiGFP reactiv, MITF act)
Cc1c(C(=O)NCc2cccs2)oc2ccc(S(=O)(=O)N3CCOCC3)cc12	none (no result: XiGFP reactiv)
C/C=C/c1ccc([C@H]2[C@@H](CO)N(S(=O)(=O)CC)[C@@H]2CN(C)C(=O)CC)cc1	none (no result: esBAF inh, Wnt bcat act, MITF act, Vif inh)
O=C(Nc1ccc(Cl)cc1)c1cc(-c2cccs2)on1	none
Cc1c(C(=O)Nc2nnc(C3CC3)s2)oc2ccccc12	esBAF inh 53, Wnt bcat act 45
Cc1nc2ccc(NC(=O)Cc3c(F)cccc3Cl)cc2s1	Wnt bcat act 39, MITF act 108 (no result: esBAF inh)
CO[C@H]1CN(C)C(=O)c2cc(NC(=O)C3CC3)ccc2OC[C@H](C)N(C(=O)c2cccnc2)C[C@H]1C	none (no result: Wnt bcat act, MITF act, Vif inh)
O=C(Cn1cc2c(n1)CCCCC2)NC1CCCCCC1	esBAF inh 47
COC(=O)c1ccc(C(=O)OC)c(NS(C)(=O)=O)c1	Vif inh 72 (no result: XiGFP reactiv, Wnt bcat act)
Cc1nc2ccccc2cc1C(=O)N/N=C/c1cccc([N+](=O)[O-])c1	none (no result: esBAF inh, Vif inh)
CC(C)C#Cc1cnc2c(c1)C(=O)N([C@H](C)CO)C[C@H](C)[C@@H](CN(C)Cc1ccccc1)O2	none (no result: Wnt bcat act, MITF act, Vif inh)
O=C(CSc1nc2ccccc2[nH]1)c1ccco1	none (no result: XiGFP reactiv, Wnt bcat act)
O=C(c1cc(COc2ccc(F)c(F)c2)on1)N1CCSCC1	esBAF inh 51
CNCc1c(OCc2ccc(F)cc2)ccc2ccccc12	none
CCOC(=O)C1(Cc2cccc(Cl)c2)CCCN(C(=O)c2cc(C)on2)C1 (configuration not stated)	esBAF inh 53
Cc1cc(=O)oc2cc(OCc3ccccc3)ccc12	none
CC(C)(C)[S@@](=O)N1Cc2cc(C(=O)N3CCCCC3)nc(-c3cccc(-c4ccccc4F)c3)c2[C@H]1CCO	none (no result: Wnt bcat act, MITF act, Vif inh)
CC(=O)N(c1cccc(C)c1)C1SC(=O)N(c2ccccc2)C1=O (configuration not stated)	none (no result: XiGFP reactiv)
COc1cc(Cl)c(C)cc1NC(=O)CN1C(=O)C2CC=CCC2C1=O (configuration not stated)	Vif inh 58.8
CCC(CO)[n+]1c(C)cc(/C=C2\Sc3ccccc3N2Cc2ccccc2)cc1C (configuration not stated)	XiGFP reactiv 102.7 (no result: esBAF inh, Vif inh)
